Source: PubChem
NTR1 agonist: NTR1 (human) agonism | P30989 | NTR1-U2OS beta-arrestin-GFP spot imaging, agonist mode | activation, % at 20 µM | hit rate 0.17% among 330,000;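 active means activation at or above 40% of the spot to cytoplasm intensity ratio, with at least 20 cells analyzed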
m5-HT2A agonist: activates the mouse 5-HT2A serotonin receptor. CHO-K1 mHTR2A beta-arrestin complementation, luminescence; percent of 30 µM serotonin response. hit rate 0.66% among 360,000. AID 624169. activation, % at 7.6 µM. P35363;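 active means activation above a run cutoff, the mean activation of all tested compounds plus 3 SD, cut at about 14% in these data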
Lipid droplet: modulators of hepatic lipid droplet formation | AML12 mouse hepatocytes, oleate lipid droplets, BODIPY imaging | inhibition, % at 6.5 µM | hit rate 0.4% among 240,000 | AID 1656;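 active means lipid droplet intensity inhibited by at least 50%, with more than 500 cells counted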
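Test system: AML12 hepatocytes (mouse); reagent: oleate loading, 100 µM; dosing: one dose, 6.5 µM compound; incubation: overnight exposure; signal: fluorescence imaging, 20x objective, two fields per well; read-out basis: % inhibition of corrected integrated BODIPY droplet signal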
MC4R antag cAMP: blocks human MC4R cAMP signaling; hit rate 0.48% among 360,000; P32245; inhibition, % at 6.5 µM; MC4R-expressing cells, MTII-stimulated cAMP, LANCE TR-FRET; AID 540295;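 active means inhibition above its plate's cutoff, the mean of tested wells on that plate plus 3 SD, cut at about 29% in these data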
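Material: human MC4R-expressing U2OS cells. Probe or stimulus: Melanotan II challenge. Dosing: 6.5 µM single dose. Times: 30-min compound, 1-h challenge, 1-h detection, room temperature. Technique: TR-FRET with Eu-cAMP and labeled anti-cAMP, 671 nm. Replication: singlicate.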
PREPL inh: inhibitors of human prolyl oligopeptidase-like enzyme PREPL. recombinant PREPL, fluorescence polarization activity-based probe. AID 2751. Q4J6C6. hit rate 0.68% among 320,000. inhibition, % at 5.96 µM; in the data active means inhibition above about 43%
MC4R ag barr: agonists of human melanocortin 4 receptor (MC4R) beta-arrestin | P32245 | U2OS MC4R beta-arrestin complementation, luminescence; percent of melanotan II response, DMSO zero | activation, % at 8.9 µM | hit rate 0.98% among 360,000 | AID 540308;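 active means activation above a per-plate cutoff, the mean activation of sample wells on that plate plus 3 SD, cut at about 8% in these data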
MC4R barr conf: human MC4R beta-arrestin agonism confirmation | shares compounds with MC4R ag barr | U2OS MC4R beta-arrestin recruitment, luminescence; scaled DMSO 0%, Melanotan II 100% | activation, % at 8.9 µM | hit rate 31% among 2,400 | AID 602192;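 active means mean activation across replicates above the hit cutoff set in the earlier primary screen, cut at about 8% in these data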
MOR DOR agonist: activates mu-delta opioid heterodimer, MC4R agonist counter-screen | shares compounds with MC4R ag barr | U2OS PathHunter beta-arrestin, beta-gal luminescence; percent of deltorphin B response, DMSO zero | activation, % at 9.2 µM | hit rate 5.8% among 2,400;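 active means mean activation across replicates exceeds the hit threshold derived in the earlier primary screen, cut at about 18% in these data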
Target sequence (P35372 whole entry, looked up): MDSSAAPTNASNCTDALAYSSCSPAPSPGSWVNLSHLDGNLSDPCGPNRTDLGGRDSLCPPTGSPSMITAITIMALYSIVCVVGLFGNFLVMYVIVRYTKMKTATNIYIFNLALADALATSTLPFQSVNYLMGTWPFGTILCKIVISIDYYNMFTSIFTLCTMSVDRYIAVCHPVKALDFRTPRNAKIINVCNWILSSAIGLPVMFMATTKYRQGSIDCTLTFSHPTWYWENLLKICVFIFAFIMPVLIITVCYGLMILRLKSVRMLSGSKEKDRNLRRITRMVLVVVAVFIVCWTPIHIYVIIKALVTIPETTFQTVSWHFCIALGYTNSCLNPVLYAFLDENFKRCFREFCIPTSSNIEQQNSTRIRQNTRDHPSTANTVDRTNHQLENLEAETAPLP
Target sequence (P41143 whole entry, looked up): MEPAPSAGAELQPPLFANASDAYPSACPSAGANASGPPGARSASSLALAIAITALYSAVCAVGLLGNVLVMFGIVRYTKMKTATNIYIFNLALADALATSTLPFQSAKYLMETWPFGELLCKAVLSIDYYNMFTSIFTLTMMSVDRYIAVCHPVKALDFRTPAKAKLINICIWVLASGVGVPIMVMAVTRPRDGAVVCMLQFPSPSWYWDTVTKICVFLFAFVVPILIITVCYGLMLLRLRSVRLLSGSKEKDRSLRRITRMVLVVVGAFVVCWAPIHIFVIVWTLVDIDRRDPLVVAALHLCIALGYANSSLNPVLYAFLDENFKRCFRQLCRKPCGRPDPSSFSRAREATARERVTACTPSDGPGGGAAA
Of the large screens only hits and unclear results are named; the others gave an inactive call (follow-up assays come after a bar, where shown). Rows were chosen to be rich in hits. Some 2.7% of all compounds tested hit in one or more screens of this group.

N=C1C(c2nc(-c3ccc(F)cc3)cs2)=C(O)CN1Cc1ccc(Cl)cc1	MC4R ag barr 14 | MC4R barr conf inactive | MOR DOR agonist inactive
CCOc1ccc(NC(=O)CC(c2ccccc2)c2ccc(F)cc2)cc1 (stereo unspecified)	MC4R ag barr 16.8 | MC4R barr conf inactive | MOR DOR agonist inactive
NC(=O)c1c(NC(=O)Cn2nc(C(=O)O)c3ccccc3c2=O)sc2c1CCCC2	MC4R ag barr 10.4 | MC4R barr conf inactive | MOR DOR agonist inactive
Cc1cccc(S(=O)(=O)Nc2ccc(-c3nc4ccc(C)cc4s3)cc2)c1	MC4R ag barr 16 | MC4R barr conf inactive | MOR DOR agonist inactive
Cc1ccccc1-c1noc(CCC(=O)NCc2ccco2)n1	none
O=C1c2cccnc2C(=O)N1Cc1ccc(S(=O)(=O)N2CCN(c3ccc(Cl)cc3)CC2)cc1	MC4R ag barr 11.0 | MC4R barr conf inactive | MOR DOR agonist inactive
Cc1cc(C)c2c(c1)c1nnc(SCCN3CCCCC3)nc1n2C	none (no result: PREPL inh)
CC(=O)Nc1cc(-c2ccccc2N(C)C)cn2c(-c3ccccc3)cnc12	MC4R ag barr 18.1 (no result: NTR1 agonist, Lipid droplet, PREPL inh) | MC4R barr conf 32.2 | MOR DOR agonist inactive
COc1ccc(CNC(=O)[C@@H]2CC=C[C@@H]3CCN(Cc4ccc(Cl)c(Cl)c4)C(=O)[C@@H]32)cc1	MC4R ag barr 18 (no result: Lipid droplet) | MC4R barr conf 8.8 | MOR DOR agonist inactive
C[C@H](CO)N1C[C@H](C)[C@@H](CN(C)CC2CC2)Oc2c(NC(=O)C3CC3)cccc2C1=O	none (no result: NTR1 agonist, Lipid droplet, PREPL inh)
Cc1ccc2nc(NC(=O)CCNS(=O)(=O)c3ccc(Br)s3)sc2c1	MC4R ag barr 13.7 (no result: Lipid droplet) | MC4R barr conf inactive | MOR DOR agonist inactive
Cc1cccnc1NC(=O)c1ccc(Cl)c(S(=O)(=O)N2CCCCCC2)c1	none
Cc1ccccc1-c1nc(-c2ccc(NC(=O)c3ccc(Br)o3)cc2)no1	MC4R ag barr 30 | MC4R barr conf 21 | MOR DOR agonist inactive
CCOc1ccc(-c2cc(C(=O)NCc3ccc(C(F)(F)F)cc3)[nH]n2)c(C)c1	MC4R ag barr 13 (no result: NTR1 agonist, Lipid droplet, PREPL inh) | MC4R barr conf inactive | MOR DOR agonist inactive
COc1cc(OC)cc(-c2c(-c3cccs3)c3cc(-c4ccc(C(N)=O)cc4)ccc3n2C)c1	MC4R ag barr 16 (no result: Lipid droplet) | MC4R barr conf 11 | MOR DOR agonist inactive
S=c1[nH]cc(-c2ccccc2)n1-c1cccc(Cl)c1	none
Cc1ccc(CNC(=O)CN2C(=O)c3ccccc3S2(=O)=O)cc1	none
CCOC(=O)c1c(C)[nH]c(C(=O)CSc2ccc(Cl)cc2)c1C	MC4R ag barr 25 | MC4R barr conf 16 | MOR DOR agonist inactive
COC(=O)c1sccc1NC(=O)COc1ccc(F)cc1Cl	MC4R ag barr 10 | MC4R barr conf inactive | MOR DOR agonist inactive
CCn1c(SCC(=O)N(C)c2c(N)n(Cc3ccccc3)c(=O)[nH]c2=O)nc2ccccc21	none
CCN1CCC(O)(/C=C/c2ccc(C(C)C)cc2)C(C(=O)/C=C/c2ccc(C(C)C)cc2)C1 (stereo unspecified)	MC4R ag barr 12 (no result: NTR1 agonist, Lipid droplet, PREPL inh) | MC4R barr conf 17 | MOR DOR agonist inactive
CCCOc1ccc(C(=O)NCC(C)(C)N2CCOCC2)cc1	none
O=C(NC(=S)Nc1ccc(S(=O)(=O)N2CCCCCC2)cc1)c1cccs1	MC4R ag barr 13 | MC4R barr conf 9.4 | MOR DOR agonist inactive
CCOC(=O)c1c(C)[nH]c(C(=O)Cn2nnc(-c3ccccc3Cl)n2)c1C	none (no result: Lipid droplet)
CC1(C)CC2CC(C)(CN2C(=O)c2cc(-c3ccccc3O)on2)C1 (stereo unspecified)	none (no result: Lipid droplet)
O=C(NCCN1CCC(n2c(=O)[nH]c3ccccc32)CC1)c1ccc(F)cc1F	none (no result: NTR1 agonist, Lipid droplet, MC4R antag cAMP, PREPL inh, MC4R ag barr)
O=C(NC(c1ccc(F)cc1)c1ccc2ccccc2n1)C1CCN(CCOc2ccc(Cl)cc2Cl)CC1 (stereo unspecified)	MC4R ag barr 18 (no result: NTR1 agonist, Lipid droplet, PREPL inh) | MC4R barr conf 12 | MOR DOR agonist inactive
Cc1ccccc1C(=O)Nc1cccc(NC(=S)NC(=O)c2cccs2)c1	none (no result: Lipid droplet)
